Measured values taken from ChEMBL document CHEMBL1143428, “Extended-spectrum-beta-lactamase-producing Enterobacteriaceae strains in various types of private health care centers” (2007).
Converted amounts (≈) assume the structure as drawn.

What was measured:
Type in all cases: functional
Klebsiella aerogenes [1] = experiment: Antimicrobial activity against Enterobacter aerogenes Ea1 expressing TEM-24b AmpC +/- TEM-1 or TEM-2 gene
Summary of the method: (§1)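 β-Lactam MICs (μg/ml) measured against clinical Enterobacteriaceae isolates collected from private health care centers. Enzyme content of each isolate was assigned by isoelectric focusing, PCR with blaTEM/blaSHV/blaCTX-M primers and sequencing, with cloning to separate coexisting TEM or SHV genes. In combination tests, the β-lactamase inhibitor clavulanic acid was held at a fixed 2 μg/ml.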

Klebsiella aerogenes [2] = experiment: Antimicrobial activity against Enterobacter aerogenes Ea1 expressing TEM-24b gene
Summary of the method: (§2)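 Clinical isolates from private health care centers. β-Lactamase content was assigned by isoelectric focusing, PCR with blaTEM-, blaSHV- and blaCTX-M-specific primers, and sequencing. MICs (μg/ml) were reported for amoxicillin, cefoxitin, cefotaxime, ceftazidime, imipenem and ertapenem. Amoxicillin, cefotaxime and ceftazidime were also tested with clavulanic acid held at a fixed 2 μg/ml.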

Klebsiella aerogenes [3] = experiment: Antimicrobial activity against Enterobacter aerogenes Ea2 expressing TEM-3 AmpC gene; summary of the method: as §2
Klebsiella aerogenes [4] = experiment: Antimicrobial activity against Enterobacter aerogenes Ea2 expressing TEM-3 gene; summary of the method: as §2
Escherichia coli [5] = experiment: Antimicrobial activity against Escherichia coli Ec1 containing pEc1-A plasmid expressing CTX-M-15 TEM-1 OXA-1 gene; summary of the method: as §1
Escherichia coli [6] = experiment: Antimicrobial activity against Escherichia coli Ec2 containing pEc1-B plasmid expressing CTX-M-15 TEM-1 OXA-1 gene; summary of the method: as §2
Escherichia coli [7] = experiment: Antimicrobial activity against Escherichia coli Ec2-a containing pEc1-C plasmid expressing CTX-M-15 OXA-1 gene; summary of the method: as §2
Escherichia coli [8] = experiment: Antimicrobial activity against Escherichia coli Ec2 containing pEc1-D plasmid expressing CTX-M-15 TEM-1 OXA-1gene; summary of the method: as §1
Escherichia coli [9] = experiment: Antimicrobial activity against Escherichia coli Ec3 expressing CTX-M-15 TEM-1 OXA-1 gene; summary of the method: as §1
Escherichia coli [10] = experiment: Antimicrobial activity against Escherichia coli Ec4 expressing CTX-M-1 AmpC gene; summary of the method: as §1
Escherichia coli [11] = experiment: Antimicrobial activity against Escherichia coli Ec5 expressing CTX-M-2 TEM-1 gene; summary of the method: as §1
Escherichia coli [12] = experiment: Antimicrobial activity against Escherichia coli Ec7 expressing SHV-12 IRT-6 gene; summary of the method: as §2
Escherichia coli [13] = experiment: Antimicrobial activity against Escherichia coli Ec8 expressing TEM-21 AmpC gene; summary of the method: as §2
Escherichia coli [14] = experiment: Antimicrobial activity against Escherichia coli Ec9 expressing TEM-24b TEM-26 gene; summary of the method: as §1
Escherichia coli [15] = experiment: Antimicrobial activity against Escherichia coli Ec10 expressing TEM-24b gene; summary of the method: as §1
Klebsiella pneumoniae [16] = experiment: Antimicrobial activity against Klebsiella pneumoniae Kp1 expressing SHV-4 gene; summary of the method: as §1
Klebsiella pneumoniae [17] = experiment: Antimicrobial activity against Klebsiella pneumoniae Kp2 expressing TEM-15 gene; summary of the method: as §1
Klebsiella pneumoniae [18] = experiment: Antimicrobial activity against Klebsiella pneumoniae Kp2 expressing TEM-15 TEM-17 TEM-1 gene; summary of the method: as §1
Klebsiella pneumoniae [19] = experiment: Antimicrobial activity against Klebsiella pneumoniae Kp3 expressing SHV-2a TEM-1 gene; summary of the method: as §1
Klebsiella pneumoniae [20] = experiment: Antimicrobial activity against Klebsiella pneumoniae Kp4 expressing SHV-12 SHV-1 and plasmid-mediated cephalosporinase CMY-4; summary of the method: as §1
Klebsiella pneumoniae [21] = experiment: Antimicrobial activity against Klebsiella pneumoniae Kp5 expressing plasmid-mediated cephalosporinase ACC-1 and TEM-1; summary of the method: as §1
Proteus mirabilis [22] = experiment: Antimicrobial activity against Proteus mirabilis Pm1-Pm3 expressing TEM-24b gene; summary of the method: as §2
Proteus mirabilis [23] = experiment: Antimicrobial activity against Proteus mirabilis Pm4 expressing TEM-21 gene; summary of the method: as §2
Enterobacter cloacae = experiment: Antimicrobial activity against Enterobacter cloacae Ecl1 expressing TEM-24b AmpC TEM-1 gene; summary of the method: as §1
Morganella morganii = experiment: Antimicrobial activity against Morganella morganii expressing TEM-24b AmpC gene; summary of the method: as §1
Klebsiella oxytoca = experiment: Antimicrobial activity against Klebsiella oxytoca expressing TEM-11 gene; summary of the method: as §2
Escherichia coli [24] = experiment: Antimicrobial activity against Escherichia coli Ec6 expressing CTX-M-14 gene; summary of the method: as §1

Row | SMILES | MIC (Klebsiella aerogenes [1]) [µg/mL] | MIC (Klebsiella aerogenes [2]) [µg/mL] | MIC (Klebsiella aerogenes [3]) [µg/mL] | MIC (Klebsiella aerogenes [4]) [µg/mL] | MIC (Escherichia coli [6]) [µg/mL] | MIC (Escherichia coli [7]) [µg/mL] | MIC (Escherichia coli [8]) [µg/mL] | MIC (Escherichia coli [9]) [µg/mL] | MIC (Escherichia coli [10]) [µg/mL] | MIC (Escherichia coli [11]) [µg/mL] | MIC (Escherichia coli [12]) [µg/mL] | MIC (Escherichia coli [13]) [µg/mL] | MIC (Escherichia coli [14]) [µg/mL] | MIC (Klebsiella pneumoniae [16]) [µg/mL] | MIC (Klebsiella pneumoniae [17]) [µg/mL] | MIC (Klebsiella pneumoniae [18]) [µg/mL] | MIC (Klebsiella pneumoniae [19]) [µg/mL] | MIC (Klebsiella pneumoniae [20]) [µg/mL] | MIC (Klebsiella pneumoniae [21]) [µg/mL] | MIC (Proteus mirabilis [22]) [µg/mL] | also measured
1 | CO/N=C(\C(=O)N[C@@H]1C(=O)N2C(C(=O)O)=C(COC(C)=O)CS[C@H]12)c1csc(N)n1 [CEFOTAXIME] | 1 (≈ 2.2 µM) | 1 (≈ 2.2 µM) | 4 (≈ 8.78 µM) | 0.2 (≈ 0.439 µM) | 64 (≈ 141 µM) | 256 (≈ 562 µM) | 2 (≈ 4.39 µM) | 512 (≈ 1120 µM) | 64 (≈ 141 µM) | 32 (≈ 70.3 µM) | 16 (≈ 35.1 µM) | 32 (≈ 70.3 µM) | 1 (≈ 2.2 µM) | 8 (≈ 17.6 µM) | 8 (≈ 17.6 µM) | 64 (≈ 141 µM) | 2 (≈ 4.39 µM) | 16 (≈ 35.1 µM) | 8 (≈ 17.6 µM) | 0.5 (≈ 1.1 µM) | MIC (Escherichia coli [5]): 256 µg/mL (≈ 562 µM); MIC (Escherichia coli [15]): 2 µg/mL (≈ 4.39 µM); MIC (Proteus mirabilis [23]): 2 µg/mL (≈ 4.39 µM); MIC (Enterobacter cloacae): 64 µg/mL (≈ 141 µM); MIC (Morganella morganii): 16 µg/mL (≈ 35.1 µM); MIC (Klebsiella oxytoca): 1 µg/mL (≈ 2.2 µM); MIC (Escherichia coli [24]): 32 µg/mL (≈ 70.3 µM)
2 | CO[C@@]1(NC(=O)Cc2cccs2)C(=O)N2C(C(=O)O)=C(COC(N)=O)CS[C@@H]21 [CEFOXITIN] | 512 (≈ 1200 µM) | 8 (≈ 18.7 µM) | 128 (≈ 299 µM) | 32 (≈ 74.9 µM) | 8 (≈ 18.7 µM) | 8 (≈ 18.7 µM) | 32 (≈ 74.9 µM) | 32 (≈ 74.9 µM) | 64 (≈ 150 µM) | 4 (≈ 9.36 µM) | 64 (≈ 150 µM) | 128 (≈ 299 µM) | 4 (≈ 9.36 µM) | 16 (≈ 37.4 µM) | 4 (≈ 9.36 µM) | 64 (≈ 150 µM) | 4 (≈ 9.36 µM) | 32 (≈ 74.9 µM) | 8 (≈ 18.7 µM) | 2 (≈ 4.68 µM) | MIC (Escherichia coli [5]): 4 µg/mL (≈ 9.36 µM); MIC (Escherichia coli [15]): 8 µg/mL (≈ 18.7 µM); MIC (Proteus mirabilis [23]): 4 µg/mL (≈ 9.36 µM); MIC (Enterobacter cloacae): 512 µg/mL (≈ 1200 µM); MIC (Morganella morganii): 128 µg/mL (≈ 299 µM); MIC (Klebsiella oxytoca): 8 µg/mL (≈ 18.7 µM); MIC (Escherichia coli [24]): 4 µg/mL (≈ 9.36 µM)
3 | CC(C)(O/N=C(\C(=O)N[C@@H]1C(=O)N2C(C(=O)[O-])=C(C[n+]3ccccc3)CS[C@H]12)c1csc(N)n1)C(=O)O [CEFTAZIDIME] | 256 (≈ 468 µM) | 128 (≈ 234 µM) | 16 (≈ 29.3 µM) | 16 (≈ 29.3 µM) | 16 (≈ 29.3 µM) | 256 (≈ 468 µM) | 1 (≈ 1.83 µM) | 256 (≈ 468 µM) | 8 (≈ 14.6 µM) | 1 (≈ 1.83 µM) | 128 (≈ 234 µM) | 64 (≈ 117 µM) | 128 (≈ 234 µM) | 128 (≈ 234 µM) | 32 (≈ 58.5 µM) | 512 (≈ 937 µM) | 256 (≈ 468 µM) | 4 (≈ 7.32 µM) | 64 (≈ 117 µM) | 8 (≈ 14.6 µM) | MIC (Escherichia coli [5]): 64 µg/mL (≈ 117 µM); MIC (Escherichia coli [15]): 256 µg/mL (≈ 468 µM); MIC (Proteus mirabilis [23]): 1 µg/mL (≈ 1.83 µM); MIC (Enterobacter cloacae): 512 µg/mL (≈ 937 µM); MIC (Morganella morganii): 128 µg/mL (≈ 234 µM); MIC (Klebsiella oxytoca): 128 µg/mL (≈ 234 µM); MIC (Escherichia coli [24]): 4 µg/mL (≈ 7.32 µM)
4 | C[C@@H](O)[C@H]1C(=O)N2C(C(=O)O)=C(S[C@@H]3CN[C@H](C(=O)Nc4cccc(C(=O)O)c4)C3)[C@H](C)[C@H]12 [ERTAPENEM] | 0.05 (≈ 0.105 µM) | 0.02 (≈ 0.0421 µM) | 0.2 (≈ 0.421 µM) | 0.02 (≈ 0.0421 µM) | 0.1 (≈ 0.21 µM) | 0.2 (≈ 0.421 µM) | 0.05 (≈ 0.105 µM) | 0.1 (≈ 0.21 µM) | 0.05 (≈ 0.105 µM) | 0.05 (≈ 0.105 µM) | 0.2 (≈ 0.421 µM) | 0.1 (≈ 0.21 µM) | ≤ 0.01 | 0.02 (≈ 0.0421 µM) | 0.02 (≈ 0.0421 µM) | 0.1 (≈ 0.21 µM) | 0.02 (≈ 0.0421 µM) | 0.01 (≈ 0.021 µM) | 0.05 (≈ 0.105 µM) | 0.01 (≈ 0.021 µM) | MIC (Escherichia coli [5]): 0.05 µg/mL (≈ 0.105 µM); MIC (Escherichia coli [15]): 0.02 µg/mL (≈ 0.0421 µM); MIC (Proteus mirabilis [23]): 0.01 µg/mL (≈ 0.021 µM); MIC (Enterobacter cloacae): 0.5 µg/mL (≈ 1.05 µM); MIC (Morganella morganii): 0.02 µg/mL (≈ 0.0421 µM); MIC (Klebsiella oxytoca): 0.1 µg/mL (≈ 0.21 µM); MIC (Escherichia coli [24]): 0.02 µg/mL (≈ 0.0421 µM)
5 | C[C@@H](O)[C@H]1C(=O)N2C(C(=O)O)=C(SCCNC=N)C[C@H]12 [IMIPENEM ANHYDROUS] | 0.5 (≈ 1.67 µM) | 0.5 (≈ 1.67 µM) | 1 (≈ 3.34 µM) | 0.5 (≈ 1.67 µM) | 0.5 (≈ 1.67 µM) | 0.5 (≈ 1.67 µM) | 0.5 (≈ 1.67 µM) | 0.5 (≈ 1.67 µM) | 1 (≈ 3.34 µM) | 0.5 (≈ 1.67 µM) | 0.5 (≈ 1.67 µM) | 0.5 (≈ 1.67 µM) | 0.5 (≈ 1.67 µM) | 0.5 (≈ 1.67 µM) | 0.5 (≈ 1.67 µM) | 0.5 (≈ 1.67 µM) | 1 (≈ 3.34 µM) | 1 (≈ 3.34 µM) | 0.5 (≈ 1.67 µM) | 1 (≈ 3.34 µM) | MIC (Proteus mirabilis [23]): 1 µg/mL (≈ 3.34 µM); MIC (Enterobacter cloacae): 1 µg/mL (≈ 3.34 µM); MIC (Morganella morganii): 4 µg/mL (≈ 13.4 µM); MIC (Klebsiella oxytoca): 0.5 µg/mL (≈ 1.67 µM); MIC (Escherichia coli [24]): 0.5 µg/mL (≈ 1.67 µM)
